Results as given in ChEMBL document CHEMBL5252639, “Exploration of cytotoxic potential and tubulin polymerization inhibition activity of cis-stilbene-1,2,3-triazole congeners” (RSC Med Chem, 2023).

Tests used:
Tubulin (Homo sapiens) = Tubulin (Homo sapiens) (UniProt P68371+Q9H4B7+P0DPH7+P68366+Q13509+Q71U36+P04350+Q3ZCM7+P07437+P68363+Q9BQE3+Q6PEY2+Q13885+Q9BVA1+Q9BUF5); experiment: Inhibition of tubulin polymerization in human HCT-116 cells at 3 uM measured after 1 hr relative to control; assay type: cell-based
B16-F10 = experiment: Cytotoxicity against mouse B16-F10 cells assessed as inhibition of cell growth measured for 24 hrs by MTT assay; assay type: functional, cell-based; conditions: B16-F10, 24 h
In short: (§1)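 Cells were kept at 37 °C with 5% CO2 in suitable medium with 10% FBS and 1% antibiotic-antimycotic, and passaged at 80-90% confluency using 0.25% trypsin/1 mM EDTA. They were seeded at 1×10^3–4×10^3 cells/well and attached overnight. Compounds came from 10 mM DMSO stocks diluted in medium and were applied for 24 h. MTT (0.5 mg/mL) was added for 4 h at 37 °C, formazan was dissolved in DMSO, and absorbance was read at 570 nm.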

HCT-116 [1] = experiment: Cytotoxicity against human HCT-116 cells assessed as inhibition of cell growth measured for 24 hrs by MTT assay; assay type: functional, cell-based; conditions: HCT-116, 24 h; in short: as §1
A549 = experiment: Cytotoxicity against human A549 cells assessed as inhibition of cell growth measured for 24 hrs by MTT assay; assay type: functional, cell-based; conditions: A549, 24 h; in short: as §1
BT-474 = experiment: Cytotoxicity against human BT-474 cells assessed as inhibition of cell growth measured for 24 hrs by MTT assay; assay type: functional, cell-based; conditions: BT-474, 24 h; in short: as §1
HCT-116 [2] = experiment: Induction of cell cycle arrest in human HCT-116 cells assessed as accumulation of cells at G2/M phase at 0.55 uM measured after 24 hrs by PI staining based flow cytometry analysis relative to control (reference value: 15.61%)
HCT-116 [3] = experiment: Induction of cell cycle arrest in human HCT-116 cells assessed as accumulation of cells at S phase at 0.55 uM measured after 24 hrs by PI staining based flow cytometry analysis relative to control (reference value: 5.55%)
HCT-116 [4] = experiment: Induction of cell cycle arrest in human HCT-116 cells assessed as accumulation of cells at G0/G1 phase at 0.55 uM […] by PI staining based flow cytometry analysis relative to control (reference value: 70.34%); assay type: functional
HCT-116 [5] = experiment: Induction of apoptosis in human HCT-116 cells assessed as viable cells at 0.55 uM measured after 24 hrs by Annexin V-FITC/propidium iodide staining based flow cytometry (reference value: 99.71%); assay type: functional; conditions: read-out: Activity
HCT-116 [6] = experiment: Induction of morphological change in human HCT-116 cells assessed as cell rounding incubated for 24 hrs by phase contrast microscopic analysis; assay type: functional, cell-based; conditions: dose 1.62-6.5 µM
In short: (§2)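 HCT-116 plated at 1 × 10^6 cells/mL in RPMI + 10% FBS and allowed to adhere 24 h at 37 °C, 5% CO2. […] After 24 h, morphology imaged by phase-contrast microscopy at 20X.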

HCT-116 [7] = experiment: Induction of apoptosis in human HCT-116 cells assessed as early apoptotic cells at 0.55 uM measured after 24 hrs by Annexin V-FITC/propidium iodide staining based flow cytometry (reference value: 0.28%); assay type: functional
HCT-116 [8] = experiment: Induction of morphological change in human HCT-116 cells assessed as change in cell shape incubated for 24 hrs by phase contrast microscopic analysis; assay type: functional, cell-based; conditions: dose 1.62-6.5 µM; in short: as §2
HCT-116 [9] = experiment: Induction of apoptosis in human HCT-116 cells assessed as late apoptotic cells at 0.55 uM measured after 24 hrs by Annexin V-FITC/propidium iodide staining based flow cytometry (reference value: 0.00%); assay type: functional
HCT-116 [10] = experiment: Induction of morphological change in human HCT-116 cells assessed as cell detachment incubated for 24 hrs by phase contrast microscopic analysis; assay type: functional, cell-based; in short: as §2
HCT-116 [11] = experiment: Induction of apoptosis in human HCT-116 cells assessed as horseshoe shaped nuclei measured for 24 hrs by DAPI staining based microscopic analysis; assay type: functional, cell-based; conditions: dose 1.62-6.5 µM
In short: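 Then PBS wash, 4% paraformaldehyde fixation 30 min, 0.1% Triton X permeabilisation 15 min, 1 µM DAPI 15 min, PBS wash. Imaged by fluorescence microscopy (ex 350/em 460 nm), 20X.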

HCT-116 [12] = experiment: Induction of apoptosis in human HCT-116 cells assessed as necrotic cells at 0.55 uM measured after 24 hrs by Annexin V-FITC/propidium iodide staining based flow cytometry (reference value: 0.00%); assay type: functional

SMILES	IC50 (B16-F10)	IC50 (HCT-116 [1])	IC50 (A549)	IC50 (BT-474)	other results
CC(=O)O[C@H]1C(=O)[C@@]2(C)[C@H]([C@H](OC(=O)c3ccccc3)[C@]3(O)C[C@H](OC(=O)[C@H](O)[C@@H](NC(=O)c4ccccc4)c4ccccc4)C(C)=C1C3(C)C)[C@]1(OC(C)=O)CO[C@@H]1C[C@@H]2O					inhibition (Tubulin (Homo sapiens)): 49.5%
COc1ccc(/C=C(/C(=O)OCc2cn(Cc3ccccc3)nn2)c2ccc(OC)c(OC)c2)cc1OC	16.1 µM	20.2 µM	32.7 µM	14.9 µM	
COc1ccc(/C=C(/C(=O)OCc2cn(CC(=O)c3ccc(Cl)cc3)nn2)c2ccc(OC)c(OC)c2)cc1OC	> 50 µM	31.9 µM	38.6 µM	> 50 µM	
COc1ccc(/C=C(/C(=O)OCc2cn(Cc3ccc(F)cc3)nn2)c2ccc(OC)c(OC)c2)cc1OC	2.37 µM	21.6 µM	28.9 µM	17.1 µM	
COc1ccc(/C=C(/C(=O)OCc2cn(Cc3ccc([N+](=O)[O-])cc3)nn2)c2ccc(OC)c(OC)c2)cc1OC	17.5 µM	35 µM	36.8 µM	28.4 µM	
COc1ccc(/C=C(/C(=O)OCc2cn(Cc3ccc(Br)cc3)nn2)c2ccc(OC)c(OC)c2)cc1OC	1.53 µM	25.3 µM	15.2 µM	20.7 µM	
COc1ccc(/C=C(/C(=O)OCc2cn(Cc3ccc(C)cc3)nn2)c2ccc(OC)c(OC)c2)cc1OC	1.73 µM	21.1 µM	12.4 µM	12.4 µM	
COc1ccc(C(=O)Cn2cc(COC(=O)/C(=C/c3ccc(OC)c(OC)c3)c3ccc4c(c3)OCO4)nn2)cc1	37.7 µM	> 50 µM	31.3 µM	> 50 µM	
COc1ccc(C(=O)Cn2cc(COC(=O)/C(=C/c3ccc(OC)c(OC)c3)c3ccc(OC)c(OC)c3)nn2)cc1	14.1 µM	18 µM	41.9 µM	47.5 µM	
COc1ccc(/C=C(/C(=O)OCc2cn(CC(=O)c3ccc(Cl)c(Cl)c3)nn2)c2ccc(OC)c(OC)c2)cc1OC	29.6 µM	26.5 µM	37 µM	47.5 µM	
COc1cc2c(c(OC)c1OC)-c1ccc(OC)c(=O)cc1[C@@H](NC(C)=O)CC2 [COLCHICINE]		0.55 µM	0.89 µM	12.5 µM	Activity (HCT-116 [2]): 40.57%; Activity (HCT-116 [3]): 6.61%; Activity (HCT-116 [4]): 54.45%; viability at 0.55 µM (HCT-116 [5]): 31.1%; Activity (HCT-116 [6]): Dose-Dependent Effect; Activity (HCT-116 [7]): 10.32%; Activity (HCT-116 [8]): Dose-Dependent Effect; Activity (HCT-116 [9]): 61.81%; Activity (HCT-116 [10]): Dose-Dependent Effect; Activity (HCT-116 [11]): Dose-Dependent Effect; Activity (HCT-116 [12]): 6.78%
COc1ccc(/C=C(/C(=O)OCc2cn(Cc3ccccc3[N+](=O)[O-])nn2)c2ccc(OC)c(OC)c2)cc1OC	39.5 µM	38.1 µM	41 µM	40.8 µM	
COc1ccc(/C=C(/C(=O)OCc2cn(CC(=O)c3ccc(Br)cc3)nn2)c2ccc(OC)c(OC)c2)cc1OC	> 50 µM	35.8 µM	42.9 µM	> 50 µM	
COc1ccc(/C=C(/C(=O)OCc2cn(CC(=O)c3ccc(Cl)c(Cl)c3)nn2)c2ccc3c(c2)OCO3)cc1OC	41.6 µM	> 50 µM	25.5 µM	> 50 µM	
COc1ccc(/C=C(/C(=O)OCc2cn(CC(=O)c3ccc(C)cc3)nn2)c2ccc(OC)c(OC)c2)cc1OC	> 50 µM	33.4 µM	41.7 µM	40.7 µM	
COc1ccc(/C=C(/C(=O)OCc2cn(CC(=O)c3ccccc3)nn2)c2ccc(OC)c(OC)c2)cc1OC	40.2 µM	23.5 µM	38.2 µM	16.2 µM	
COc1ccc(/C=C(/C(=O)OCc2cn(CC(=O)c3ccccc3)nn2)c2ccc3c(c2)OCO3)cc1OC	30.9 µM	> 50 µM	30.8 µM	> 50 µM	
COc1ccc(/C=C(/C(=O)OCc2cn(Cc3ccccc3F)nn2)c2ccc(OC)c(OC)c2)cc1OC	17.4 µM	22.1 µM	29.2 µM	26.2 µM	
COc1ccc(/C=C(/C(=O)OCc2cn(Cc3cc(C)ccc3C)nn2)c2ccc(OC)c(OC)c2)cc1OC	40.8 µM	49.9 µM	> 50 µM	20.1 µM	
COc1ccc(/C=C(/C(=O)OCc2cn(CC(=O)c3ccc(Cl)cc3)nn2)c2ccc3c(c2)OCO3)cc1OC	28.9 µM	> 50 µM	37.3 µM	> 50 µM	
COc1ccc(/C=C(/C(=O)OCc2cn(Cc3cccc(Cl)c3)nn2)c2ccc(OC)c(OC)c2)cc1OC	22.8 µM	21.2 µM	> 50 µM	> 50 µM	
